pIC50: −log10 of the molar value.
What was measured:
[1] = tested on: Brain; assay: Biodistribution in NMRI mouse brain assessed as radioactivity after 60 mins; assay type: ADME, organism-based; settings: in vivo, 1 h
Procedure, shortened: (§1)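 Male NMRI mice (37–43 g) given 0.1 mL HPLC-purified tracer (diluted in water for injection, EtOH <5%; 37 MBq/mL for 11C tracer, 3.7 MBq/mL for 18F tracer) via tail vein under ketamine/xylazine ip anaesthesia. Decapitation at 2 or 60 min, n=3 per time point. Organs dissected, weighed, gamma counted. Results given as %ID (cpm organ/total cpm recovered) or SUV. Blood mass taken as 7% of body mass. Mean ± SD.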

[2] = tested on: Muscle tissue; assay: Drug uptake in mouse muscle assessed as radioactivity at 11.5 MBq after 30 mins; assay type: ADME, tissue-based; settings: in vivo, 0.5 h
Procedure, shortened: (§2)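 Normal mice given 11.5 MBq of 18F tracer. Killed at 2, 10 or 30 min, two animals per time point. Left and right femur and muscle collected, weighed and gamma counted. Uptake given as %ID/g.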

[3] = tested on: Liver; assay: Biodistribution in NMRI mouse liver assessed as radioactivity after 2 mins; assay type: ADME, organism-based; settings: in vivo; procedure, shortened: as §1
[4] = tested on: Brain; assay: Biodistribution in NMRI mouse brain assessed as radioactivity after 2 mins; assay type: ADME, organism-based; settings: in vivo; procedure, shortened: as §1
[5] = tested on: Blood; assay: Drug uptake in mouse blood assessed as radioactivity at 11.5 MBq after 2 mins; assay type: ADME, tissue-based
Procedure, shortened: (§3)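 About 11.5 MBq of 18F tracer injected iv into mice. Decapitation at 2, 10 or 30 min, n=2 per time point. Blood collected into K2EDTA tubes, weighed and gamma counted. Plasma separated by centrifugation (1837g, 10 min) and counted. Values given as %ID/g normalised to sample weight and injected dose; plasma/whole-blood ratio also derived.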

[6] = tested on: Stomach; assay: Biodistribution in NMRI mouse stomach assessed as radioactivity after 2 mins; assay type: ADME, organism-based; settings: in vivo; procedure, shortened: as §1
[7] = tested on: Muscle tissue; assay: Drug uptake in mouse muscle assessed as radioactivity at 11.5 MBq after 2 mins; assay type: ADME, tissue-based; settings: in vivo; procedure, shortened: as §2
[8] = tested on: Lung; assay: Biodistribution in NMRI mouse lungs assessed as radioactivity after 60 mins; assay type: ADME, organism-based; settings: in vivo, 1 h; procedure, shortened: as §1
[9] = tested on: Blood; assay: Biodistribution in NMRI mouse blood assessed as radioactivity after 2 mins; assay type: ADME, organism-based; settings: in vivo; procedure, shortened: as §1
[10] = tested on: Plasma; assay: Metabolic stability in mouse plasma assessed as radioactivity after 30 mins; assay type: ADME, cell-free; settings: 0.5 h
Procedure, shortened: (§4)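 Plasma taken 2, 10 or 30 min after iv 18F tracer in normal mice (n=2 per time point), and urine collected at 60 min by manual bladder voiding. Samples spiked with authentic non-radioactive compound and applied without pretreatment to an Oasis HLB column in-line with a C18 RP-HPLC column. Eluate collected as 1 mL fractions and gamma counted. Result given as intact tracer as % of recovered radioactivity.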

[11] = tested on: Nucleic Acid; assay: Ratio of drug level in plasma to whole blood in mouse assessed as radioactivity at 11.5 MBq, iv after 2 mins; assay type: ADME, organism-based; settings: in vivo
Procedure, shortened: (§5)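 Normal mice given about 11.5 MBq of the [18F] tracer iv, killed by decapitation at 2, 10 or 30 min pi (n = 2 per time). Blood was collected into a K2EDTA tube, weighed and gamma-counted, then centrifuged at 1837g for 10 min. Plasma was weighed and counted. Counts were normalised to sample weight and injected dose as %ID/g, and plasma %ID/g was divided by whole-blood %ID/g.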

[12] = tested on: Intestine; assay: Biodistribution in NMRI mouse intestine assessed as radioactivity after 2 mins; assay type: ADME, organism-based; settings: in vivo; procedure, shortened: as §1
[13] = organism: Mus musculus; assay: Biodistribution in NMRI mouse carcass assessed as radioactivity after 2 mins; assay type: ADME, organism-based; settings: in vivo; procedure, shortened: as §1
[14] = organism: Mus musculus; assay: Biodistribution in NMRI mouse urine assessed as radioactivity after 2 mins; assay type: ADME, organism-based; settings: in vivo; procedure, shortened: as §1
[15] = tested on: Stomach; assay: Biodistribution in NMRI mouse stomach assessed as radioactivity after 60 mins; assay type: ADME, organism-based; settings: in vivo, 1 h; procedure, shortened: as §1
[16] = tested on: Blood; assay: Drug uptake in mouse blood assessed as radioactivity at 11.5 MBq after 30 mins; assay type: ADME, tissue-based; settings: 0.5 h; procedure, shortened: as §3
[17] = organism: Mus musculus; assay: Biodistribution in NMRI mouse carcass assessed as radioactivity after 60 mins; assay type: ADME, organism-based; settings: in vivo, 1 h; procedure, shortened: as §1
[18] = tested on: Femur; assay: Drug uptake in mouse femur bone assessed as radioactivity at 11.5 MBq after 10 mins; assay type: ADME, tissue-based; settings: in vivo; procedure, shortened: as §2
[19] = Partition coefficient, log P in 1-octanol and phosphate buffer at pH 7.4; assay type: physicochemical; settings: 1-octanol/phosphate buffer
Procedure, shortened: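 HPLC-isolated tracer (about 550 kBq 11C or 185 kBq 18F) partitioned between 1-octanol and 0.025 M phosphate buffer pH 7.4 (2 mL each). Vortexed 2 min at room temperature, centrifuged 1837 g for 5 min. Aliquots of both phases weighed and gamma counted. P calculated as the cpm/mL ratio after density correction; n=6.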

[20] = tested on: Kidney; assay: Biodistribution in NMRI mouse kidney assessed as radioactivity after 2 mins; assay type: ADME, organism-based; settings: in vivo; procedure, shortened: as §1
[21] = tested on: Femur; assay: Drug uptake in mouse femur bone assessed as radioactivity at 11.5 MBq after 30 mins; assay type: ADME, tissue-based; settings: in vivo, 0.5 h; procedure, shortened: as §2
[22] = tested on: Plasma; assay: Metabolic stability in mouse plasma assessed as radioactivity after 10 mins; assay type: ADME, cell-free; procedure, shortened: as §4
[23] = tested on: Lung; assay: Biodistribution in NMRI mouse lungs assessed as radioactivity after 2 mins; assay type: ADME, organism-based; settings: in vivo; procedure, shortened: as §1
[24] = organism: Mus musculus; assay: Biodistribution in NMRI mouse spleen + pancreas assessed as radioactivity after 2 mins; assay type: ADME, organism-based; settings: in vivo; procedure, shortened: as §1
[25] = tested on: Intestine; assay: Biodistribution in NMRI mouse intestine assessed as radioactivity after 60 mins; assay type: ADME, organism-based; settings: in vivo, 1 h; procedure, shortened: as §1
[26] = tested on: Nucleic Acid; assay: Ratio of drug level in femur bone to blood in mouse assessed as radioactivity at 11.5 MBq, iv after 30 mins; assay type: ADME, organism-based; settings: other tissue, 0.5 h
Procedure, shortened: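 Normal mice injected with 11.5 MBq of the [18F] tracer and killed at 2, 10 or 30 min pi (two animals per time). Left and right femurs were collected, weighed and gamma-counted, and uptake was expressed as %ID/g. Blood %ID/g was reported at the same time points.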

[27] = tested on: Blood; assay: Drug uptake in mouse blood assessed as radioactivity at 11.5 MBq after 10 mins; assay type: ADME, tissue-based; procedure, shortened: as §3
[28] = tested on: Plasma; assay: Metabolic stability in mouse plasma assessed as radioactivity after 2 mins; assay type: ADME, cell-free; procedure, shortened: as §4
[29] = Metabolic stability in mouse urine assessed as radioactivity after 1 hr; assay type: ADME, tissue-based; procedure, shortened: as §4
[30] = tested on: Kidney; assay: Biodistribution in NMRI mouse kidney assessed as radioactivity after 60 mins; assay type: ADME, organism-based; settings: in vivo, 1 h; procedure, shortened: as §1
[31] = tested on: Femur; assay: Drug uptake in mouse femur bone assessed as radioactivity at 11.5 MBq after 2 mins; assay type: ADME, tissue-based; settings: in vivo; procedure, shortened: as §2
[32] = tested on: Blood; assay: Biodistribution in NMRI mouse blood assessed as radioactivity after 60 mins; assay type: ADME, organism-based; settings: in vivo, 1 h; procedure, shortened: as §1
[33] = organism: Mus musculus; assay: Biodistribution in NMRI mouse spleen + pancreas assessed as radioactivity after 60 mins; assay type: ADME, organism-based; settings: in vivo, 1 h; procedure, shortened: as §1
[34] = organism: Mus musculus; assay: Biodistribution in NMRI mouse urine assessed as radioactivity after 60 mins; assay type: ADME, organism-based; settings: in vivo, 1 h; procedure, shortened: as §1
[35] = tested on: Nucleic Acid; assay: Ratio of drug level in plasma to whole blood in mouse assessed as radioactivity at 11.5 MBq, iv after 30 mins; assay type: ADME, organism-based; settings: in vivo, 0.5 h; procedure, shortened: as §5
[36] = tested on: Heart; assay: Biodistribution in NMRI mouse heart assessed as radioactivity after 60 mins; assay type: ADME, organism-based; settings: in vivo, 1 h; procedure, shortened: as §1
[37] = Drug uptake in LV-VZVTK-IP transduced 293T cells assessed as radioactivity at 185 kBq after 3 hrs; assay type: ADME, cell-based; settings: human, hek-293t
Procedure, shortened: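 293T cells stably transduced with lentivirus carrying VZV-tk-IRES-pac (kept in 1 µg/mL puromycin), alongside untransduced control 293T cells. Plated in triplicate at 200 000 cells/well. After 24 h, fresh medium with HPLC-purified tracer added: 1.1 MBq (11C tracer, 0.5 h) or 185 kBq (18F tracer, 3 h), 37 °C. Cells washed with ice-cold PBS and lysed. Gamma counting. Uptake given as % of total radioactivity per mg protein (Bio-Rad assay).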

[38] = tested on: Nucleic Acid; assay: Ratio of drug level in plasma to whole blood in mouse assessed as radioactivity at 11.5 MBq, iv after 10 mins; assay type: ADME, organism-based; settings: in vivo; procedure, shortened: as §5
[39] = tested on: Heart; assay: Biodistribution in NMRI mouse heart assessed as radioactivity after 2 mins; assay type: ADME, organism-based; settings: in vivo; procedure, shortened: as §1
[40] = tested on: Liver; assay: Biodistribution in NMRI mouse liver assessed as radioactivity after 60 mins; assay type: ADME, organism-based; settings: in vivo, 1 h; procedure, shortened: as §1
[41] = Inhibition of Varicella zoster virus thymidine kinase; set-up: species or system Human alphaherpesvirus 3
Procedure, shortened: (§6)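 Purified recombinant VZV TK (7.75 ng), HSV-1 TK (226 ng) or human cytosolic TK-1 (455 ng) in 50 mM Tris-HCl pH 8.0, 2.5 mM MgCl2, 10 mM DTT, 2.5 mM ATP, 1 mg/mL BSA, 10 mM NaF, with 1 µM final [CH3-3H]dThd substrate. Incubated 30 min at 37 °C with varied compound concentrations; the reaction was linear over this time. Product bound on DE-81 filters, washed, and counted by liquid scintillation. Result reported as IC50.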

[42] = Inhibition of HSV1 thymidine kinase; set-up: species or system Human alphaherpesvirus 1; procedure, shortened: as §6
[43] = biological target: T1, Thymidine kinase, cytosolic (Homo sapiens, UniProt P04183); assay: Inhibition of human cytosolic thymidine kinase 1; procedure, shortened: as §6
T1 sequence (P04183 whole entry): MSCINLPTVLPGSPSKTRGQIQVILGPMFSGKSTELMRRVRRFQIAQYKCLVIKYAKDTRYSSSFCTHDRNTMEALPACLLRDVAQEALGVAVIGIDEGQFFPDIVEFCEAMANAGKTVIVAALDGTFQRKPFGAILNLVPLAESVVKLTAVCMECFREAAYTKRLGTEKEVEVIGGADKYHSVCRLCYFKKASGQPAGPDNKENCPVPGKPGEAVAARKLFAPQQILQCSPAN

O=c1nc2oc(-c3ccc(OCC[18F])cc3)cc2cn1[C@H]1C[C@H](O)[C@@H](CO)O1
Drug uptake [1]: 0 %ID
Drug uptake [2]: 0.25 % ID/g
Drug uptake [3]: 24.7 %ID
Drug uptake [4]: 0 %ID
Drug uptake [5]: 1.57 % ID/g
Drug uptake [6]: 1.2 %ID
Drug uptake [7]: 0.35 % ID/g
Drug uptake [8]: 0.2 %ID
Drug uptake [9]: 4.8 %ID
Stability [10]: 40.6%
Ratio [11]: 1.39
Drug uptake [12]: 17.7 %ID
Drug uptake [13]: 18.3 %ID
Drug uptake [14]: 11.8 %ID
Drug uptake [15]: 1.1 %ID
Drug uptake [16]: 0.63 % ID/g
Drug uptake [17]: 11.9 %ID
Drug uptake [18]: 0.66 % ID/g
logD [19]: 1.2
Drug uptake [20]: 20.1 %ID
Drug uptake [21]: 1.25 % ID/g
Stability [22]: 82%
Drug uptake [23]: 0.7 %ID
Drug uptake [24]: 1.4 %ID
Drug uptake [25]: 44.3 %ID
Ratio [26]: 2
Drug uptake [27]: 1.42 % ID/g
Stability [28]: 94.7%
Stability [29]: 91.5%
Drug uptake [30]: 1.1 %ID
Drug uptake [31]: 0.57 % ID/g
Drug uptake [32]: 1.5 %ID
Drug uptake [33]: 1.1 %ID
Drug uptake [34]: 34.8 %ID
Ratio [35]: 1.02
Drug uptake [36]: 0.1 %ID
Drug uptake [37]: 76.6 %ID
Ratio [38]: 1.34
Drug uptake [39]: 0.3 %ID
Drug uptake [40]: 4.3 %ID

O=c1nc2oc(-c3ccc(OCCCCCCF)cc3)cc2cn1[C@H]1C[C@H](O)[C@@H](CO)O1
pIC50 [41]: 5.39
pIC50 [42]: < 3.30
pIC50 [43]: < 3.30

From ChEMBL document CHEMBL1138348, “A p-[18F]fluoroethoxyphenyl bicyclic nucleoside analogue as a potential positron emission tomography imaging agent for varicella-zoster virus thymidine kinase gene expression” (J Med Chem, 2007)
